# From ChEMBL document CHEMBL2086275, “Docking studies, synthesis, characterization of some novel oxazine substituted 9-anilinoacridine derivatives and evaluation for their antioxidant and anticancer activities as topoisomerase II inhibitors” (Eur J Med Chem, 2012)
# Legend:
# Format in all cases: functional
# [1] = Antioxidant activity assessed as hydrogen peroxide radical scavenging activity
# [2] = Antioxidant activity assessed as inhibition of superoxide radical-induced NBT reduction by alkaline DMSO method
# [3] = Antitumor activity against mouse DLA cells after 3 hrs by trypan blue dye exclusion assay
# In short: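 DLA cells were grown in the peritoneal cavity of albino mice (25-30 g) by i.p. injection of 1×10^6 cells/mL. Cells were harvested on day 15, washed three times in HBSS and adjusted to 2×10^6 cells/mL. Cells were exposed to graded drug concentrations in PBS (1:1 volume) for 3 h at 37 °C, 5% CO2. Viability was counted by haemocytometer after 1:1 mixing with 0.4% trypan blue, and % inhibition and CTC50 were calculated.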
SMILES,IC50 [1],IC50 [2],CC50 [3]
O=C(/C=C/c1ccc([N+](=O)[O-])cc1)c1ccc(Nc2c3ccccc3nc3ccccc23)cc1,> 1000 µg/mL,> 500 µg/mL,
O=C(/C=C/c1ccccc1Cl)c1ccc(Nc2c3ccccc3nc3ccccc23)cc1,> 1000 µg/mL,> 500 µg/mL,
O=C(/C=C/c1cccc(Cl)c1)c1ccc(Nc2c3ccccc3nc3ccccc23)cc1,> 1000 µg/mL,> 500 µg/mL,
O=C1O[C@H]([C@@H](O)CO)C(O)=C1O [ASCORBIC ACID],18.6 µg/mL,24.77 µg/mL,
COc1cc(C2=NC(N)OC(c3ccc(Nc4c5ccccc5nc5ccccc45)cc3)=C2)ccc1O (configuration not stated),14.5 µg/mL,24.02 µg/mL,250 µg/mL
NC1N=C(c2cccc(Cl)c2)C=C(c2ccc(Nc3c4ccccc4nc4ccccc34)cc2)O1 (configuration not stated),36.01 µg/mL,37.43 µg/mL,820 µg/mL
O=C(/C=C/c1ccc(Cl)cc1Cl)c1ccc(Nc2c3ccccc3nc3ccccc23)cc1,> 1000 µg/mL,> 500 µg/mL,
COc1cc(/C=C/C(=O)c2ccc(Nc3c4ccccc4nc4ccccc34)cc2)ccc1O,> 1000 µg/mL,> 500 µg/mL,
O=C(/C=C/c1ccc(Cl)cc1)c1ccc(Nc2c3ccccc3nc3ccccc23)cc1,> 1000 µg/mL,> 500 µg/mL,
NC1N=C(c2ccc([N+](=O)[O-])cc2)C=C(c2ccc(Nc3c4ccccc4nc4ccccc34)cc2)O1 (configuration not stated),24.03 µg/mL,47.5 µg/mL,725 µg/mL
O=C(/C=C/c1ccccc1)c1ccc(Nc2c3ccccc3nc3ccccc23)cc1,> 1000 µg/mL,> 500 µg/mL,
NC1N=C(c2ccccc2Cl)C=C(c2ccc(Nc3c4ccccc4nc4ccccc34)cc2)O1 (configuration not stated),25.01 µg/mL,32.05 µg/mL,590 µg/mL
CC1=NC(N)OC(c2ccc(Nc3c4ccccc4nc4ccccc34)cc2)=C1 (configuration not stated),14.2 µg/mL,26.3 µg/mL,140 µg/mL
COc1ccc(/C=C/C(=O)c2ccc(Nc3c4ccccc4nc4ccccc34)cc2)cc1OC,> 1000 µg/mL,> 500 µg/mL,
NC1N=C(c2ccc(Cl)cc2)C=C(c2ccc(Nc3c4ccccc4nc4ccccc34)cc2)O1 (configuration not stated),30.01 µg/mL,68.13 µg/mL,640 µg/mL
NC1N=C(c2ccccc2)C=C(c2ccc(Nc3c4ccccc4nc4ccccc34)cc2)O1 (configuration not stated),17.23 µg/mL,22.27 µg/mL,425 µg/mL
COc1ccc(C2=NC(N)OC(c3ccc(Nc4c5ccccc5nc5ccccc45)cc3)=C2)cc1OC (configuration not stated),18.06 µg/mL,28.01 µg/mL,190 µg/mL
NC1N=C(c2cccc([N+](=O)[O-])c2)C=C(c2ccc(Nc3c4ccccc4nc4ccccc34)cc2)O1 (configuration not stated),12 µg/mL,29.03 µg/mL,600 µg/mL
NC1N=C(c2ccc(Cl)cc2Cl)C=C(c2ccc(Nc3c4ccccc4nc4ccccc34)cc2)O1 (configuration not stated),20.03 µg/mL,28.02 µg/mL,180 µg/mL
C/C=C/C(=O)c1ccc(Nc2c3ccccc3nc3ccccc23)cc1,> 1000 µg/mL,> 500 µg/mL,
O=C(/C=C/c1cccc([N+](=O)[O-])c1)c1ccc(Nc2c3ccccc3nc3ccccc23)cc1,> 1000 µg/mL,> 500 µg/mL,
